# Assay results taken from ChEMBL document CHEMBL1126798, “Keto/enol epoxy steroids: a new structural class of HIV-1 Tat inhibitors” (J Med Chem, 1993).
# Columns and labels:
# H9 = assay: Inhibition of HIV-1 replication in H9 cells infected with three different concentrations of HIV IIIB strain; format: functional, cell-based; conditions: Homo sapiens
# Outline: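 H9 cells infected at three HIV IIIB inoculum levels, then exposed to 3-5 compound concentrations for 5 days. Fresh media and compound replaced on day 3. p24 antigen in culture media measured by ELISA on the final day, mean OD with n = 4 per dose. IC50 found for at least two viral doses, over 3-5 individual assays.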
# [1] = Therapeutic index against HIV-1 whole cell assay was determined, expressed as the ratio of IC50s of cell cytotoxicity to that of HIV replication; conditions: human immunodeficiency virus 1, HIV-1 whole cell assay; read-out: Therapeutic index
# Outline: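 Cytotoxicity: uninfected H9 cells incubated 5 days with the same compound concentrations as the antiviral assay, viable cells counted by trypan blue exclusion. Ratio taken of the cytotoxic IC50 to the IC50 for HIV IIIB replication (p24 ELISA, 5 days, medium and compound renewed day 3).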
# Protein Tat = molecular target: T1, Protein Tat (Human immunodeficiency virus type 1 group M subtype B (isolate PCV12)(HIV-1), UniProt P04326); assay: Inhibition of HIV-1 nuclear regulatory protein Tat; design: species or system Human immunodeficiency virus type 1 (CLONE 12)
# T1 sequence (P04326 whole entry): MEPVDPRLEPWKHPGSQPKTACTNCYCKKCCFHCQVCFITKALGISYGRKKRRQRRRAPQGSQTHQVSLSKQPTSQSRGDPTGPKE
# Outline: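 SW480 cells co-transfected with an HIV-1 LTR-driven CAT reporter plasmid and an SV40 promoter-driven Tat plasmid. Cells incubated with dose-ranged compound for 48 h. Tat-induced expression read out as CAT enzyme activity. IC50 and 95% confidence intervals taken from percent-inhibition dose-response curves over 3-5 runs. Counter-screen used an SV40 promoter-driven CAT plasmid (Tat-independent).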
SMILES,IC50 (H9) [µM],selectivity ratio [1],IC50 (Protein Tat) [µM]
CC(=O)O[C@H]1CCC2C3CC[C@]45O[C@H]4C(O)=C(C(N)=O)C[C@]5(C)C3CC[C@@]21C (stereo not given in full),2.4,1.6,2.6
CC(=O)O[C@H]1CC[C@H]2[C@@H]3CC[C@]45OC4C(=O)C(S(C)(=O)=O)C[C@]5(C)[C@H]3CC[C@]12C (stereo not given in full),0.3,4.3,2.6
C[C@]12CC[C@H]3[C@@H](CC[C@]45OC4C(=O)C(S(C)(=O)=O)C[C@]35C)[C@@H]1CC[C@@H]2O (stereo not given in full),1.4,3.9,8.4
O=C1CN=C(c2ccc[nH]2)c2cc(Cl)ccc2N1,0.6,5.9,4
C[C@]12CCC3C(CC[C@]45OC4C(O)=C(C(N)=O)C[C@]35C)C1CC[C@@H]2O (stereo not given in full),1.2,6.5,14.3
